# Assay outcomes deposited in PubChem BioAssay by Broad Institute.
# Only some compounds are listed: those with a hit (about 2.4% of all), similar ones and a draw of the others.
# INS-1E GSIS act = primary screen for activators of insulin secretion dependent on glucose, INS-1E cells, GLuc reporter luminescence. hit rate 0.61% among 370,000. AID 743287. INS-1E GLuc reporter insulin secretion, 2-3 h. activation, % at 16.6 µM;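 active = lowest replicate activation of at least 40%, so every replicate reaches that level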;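 also: 0% = median of neutral control wells and 100% = median of IBMX positive control wells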
# Cneo AK release = Cryptococcus neoformans lysis via adenylate kinase release; hit rate 0.2% among 360,000; C. neoformans lysis, adenylate kinase release luminescence, 4 h; normalised: neutral wells 0, clomiphene wells 100; lysis activity, % at 15 µM;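 active = mean lysis activity across replicates of at least 80%, whatever share of replicates individually reach that level; inactive = mean lysis activity below 80%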
#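 Material – log-phase Cryptococcus neoformans yeast cells · Input – 5 × 10^6 yeast cells/mL · Medium – fresh YPD growth medium · Doses – single compound concentration per well · Timing – static 4 h at 37 °C with compound, 1 h detection · Detection – adenylate kinase release luminescence · Read-out – signal increase indicating cell lysis · Control set – Clomiphene as positive lysis control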
# miR122 inh = inhibitors of miR-122 in Huh7 cells; hit rate 0.3% among 340,000; Huh7 miR-122 Renilla luciferase sensor, 48 h; neutral wells = 0, positive control = 100; activation (reporter increase), % at 12.5 µM;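 active = mean replicate activation score at least 90 and every replicate individually at or above 90; inconclusive = only one of the two criteria met; inactive = neither criterion met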;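 also: higher luciferase means less miR-122 activity so hits act as miR-122 inhibitors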
# dFosB act-1 = activators of mouse delta FosB homodimer; P13346; purified delta FosB, TAMRA-CDK5 oligo fluorescence polarization; percent of positive-control signal above neutral wells; activation, % at 25 µM; hit rate 0.99% among 340,000;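 active = mean activation above about 17%, with every replicate also reaching it, limit read from the data, passing the limit was not always enough; inconclusive = only one of the two conditions met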
# Target sequence (P13346 whole entry, looked up): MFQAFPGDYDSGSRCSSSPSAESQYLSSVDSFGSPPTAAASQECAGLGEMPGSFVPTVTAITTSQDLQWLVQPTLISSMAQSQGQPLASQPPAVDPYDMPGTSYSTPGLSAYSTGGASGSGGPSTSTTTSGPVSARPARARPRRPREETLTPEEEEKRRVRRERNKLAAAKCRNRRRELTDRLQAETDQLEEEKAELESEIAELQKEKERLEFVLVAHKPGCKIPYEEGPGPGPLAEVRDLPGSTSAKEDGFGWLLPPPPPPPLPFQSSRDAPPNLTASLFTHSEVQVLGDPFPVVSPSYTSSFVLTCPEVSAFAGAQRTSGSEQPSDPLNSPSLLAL
# HIV Env fusion = blocks HIV Env-driven cell-cell fusion; HeLa-JRFL Env/CEM21 cell fusion, luciferase; inhibition, % at 12.3 µM; hit rate 1.1% among 360,000;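 active = mean replicate inhibition score of at least 50 and every replicate individually at or above 50; inconclusive = only one of the two criteria met; inactive = mean below 50 and not all replicates reaching 50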;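 also: 0% = plate neutral controls and 100% = maraviroc near 300 nM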
# Rtt109 Vps75 = blocks Candida albicans Rtt109/Vps75 acetyltransferase activity | Q5AAJ8 | purified Rtt109/Vps75, ThioGlo CoA-SH fluorescence, 4 h | inhibition, % at 34.9 µM | hit rate 0.16% among 330,000 | AID 540336;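 active = inhibition of at least 50% in every replicate; inconclusive = best replicate reaches 50% inhibition but some replicates fall short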
# Target sequence (Q5AAJ8 whole entry, looked up): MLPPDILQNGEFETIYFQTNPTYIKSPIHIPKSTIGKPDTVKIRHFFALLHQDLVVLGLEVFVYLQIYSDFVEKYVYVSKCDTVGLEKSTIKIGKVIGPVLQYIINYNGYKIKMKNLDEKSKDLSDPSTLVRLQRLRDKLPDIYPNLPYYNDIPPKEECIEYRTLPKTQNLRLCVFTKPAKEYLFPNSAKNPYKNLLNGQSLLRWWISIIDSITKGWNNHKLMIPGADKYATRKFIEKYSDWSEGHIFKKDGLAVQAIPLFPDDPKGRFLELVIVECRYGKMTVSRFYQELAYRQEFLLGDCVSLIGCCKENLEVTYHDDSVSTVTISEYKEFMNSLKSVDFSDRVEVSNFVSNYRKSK
# dFosB act-2 = activators of mouse delta FosB homodimer DNA binding | shares compounds with dFosB act-1 | 2,400 tested, under 10 active | AID 588690 | activation, % at 24.9 µM | purified delta FosB, TAMRA-CDK5 oligo fluorescence polarization; normalised: neutral wells 0, positive control 100;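 active = highest replicate activation at or above 34% and every replicate reaching that threshold; inconclusive = meets only one of the two criteria; inactive = meets neither criterion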;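 also: higher polarization means more probe DNA bound by delta FosB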
# The depositor's hits bear a star; ? = inconclusive; . = no result given; [ ] = another dose, or the depositor's remark.
SMILES,INS-1E GSIS act,Cneo AK release,miR122 inh,dFosB act-1,HIV Env fusion,Rtt109 Vps75,dFosB act-2
CCOc1ccc(Oc2ccc(NC(=O)[C@@H](NC(N)=O)[C@@H](C)CC)cc2)cc1,14,0,5,31*,1,2,1
CC(=O)N1C2CN(CC(F)(F)F)CC1C2c1ccc(Br)cc1 (configuration not stated),2,.,.,.,.,.,.
O=C(COC(=O)c1cc([N+](=O)[O-])ccc1NCc1ccccc1Cl)NCC(F)(F)F,-9,2,4,53*,.,-7,5
CCc1ccccc1NC(=O)CCc1nc(-c2ccc(C)cc2)no1,.,-2,3,21*,.,0,8
C[C@H]1CCCCO[C@H](CN(C)C(=O)C2CCCCC2)[C@@H](C)CN([C@@H](C)CO)C(=O)c2cc(NC(=O)Cc3ccccc3)ccc2O1,-27,0,-10[16.7 µM],.,-11[16.7 µM],.,.
O=C(COc1ncnc2ccccc12)Nc1cc(S(=O)(=O)N2CCOCC2)ccc1Cl,14,0,.,46*,22,-1,2
CCOc1ccc(-c2nnc3ccc(SCC(=O)Nc4nc5ccc(C)cc5s4)nn23)cc1,-3,.,.,42*,-3,-13,0
NS(=O)(=O)c1ccc(NC(=S)NC(=O)/C=C/c2cccs2)cc1,2,.,.,26*,11,-6,1
CC(C)C[C@H]1CNC(=S)N1C[C@H]1CCCN1C[C@H](Cc1ccc(O)cc1)N1C[C@H](Cc2ccccc2)N(CCc2ccccc2)C1=S,-12,0,4,.,-4,.,.
NC(=O)c1nn(-c2ccccc2)nc1NC(=O)Cn1nnc(-c2ccccc2)n1,3,.,-6,22*,-13,4,4
CCN1/C(=C\C=C2\C(=O)N(c3ccccc3)C(=S)N2C)Sc2ccccc21,-2,.,-1,28*,15,-9,5
O=C(Nc1ccccc1N1CCCC1)c1ccc(Br)o1,16,-13,1,3,-25,-11,.
O=C(CCCCn1c(=S)[nH]c2ccsc2c1=O)NCc1ccc2c(c1)OCO2,22,2,5,125*,7,8,1
CO[C@@H]1CC[C@@H]2CCN(C)C(=O)C[C@@H](c3ccccc3)CN(C)C(=O)c3cc(C#N)ccc3OC[C@@H]1O2,-5,5,.,.,-13[16.7 µM],.,.
COc1cc(/C=N/NC(=O)c2cc(C3CC3)[nH]n2)cc(OC)c1OC,-1,0,-3,20*,1,-2,-1
COc1cc2c3nnc(-c4ccccc4)c-3cn(Cc3ccc(F)cc3)c2cc1OC,-25,.,.,22*,-47,-9,1
O=C(Nc1ccccc1F)N[C@@H]1CC[C@H](CCNC(=O)C2CCCC2)O[C@H]1CO,2,-3,-9[16.7 µM],.,-18[16.7 µM],.,.
Cc1ccc(C)c(NC(=O)COC(=O)c2ccc3c(c2)OCCO3)c1,8,4,4,33*,.,1,-14
CCOc1ccc2oc(C(=O)N(C)CC(=O)Nc3ccc(OCC)c(OCC)c3)c(C)c2c1,-7,0,0,-27,-1,-9,.
O=C1CC(=C2c3ccccc3-c3ccccc32)C(=O)N1CCCCN1CCN(c2ccccc2)CC1,.,1,8,33*,.,.,3
CC(C)C[C@@H](CN1CCC[C@@H]1CN1C(=S)NC[C@@H]1Cc1ccccc1)N1C[C@H](Cc2ccc(O)cc2)N(CC2CCCCC2)C1=S,-17,1,-1,.,20,.,.
O=S(=O)(NC[C@H]1CC[C@@H]2[C@@H](CN2Cc2cccc(-c3ccccn3)c2)O1)c1ccccc1,.,.,.,.,-5[16.7 µM],.,.
COc1cc2c3nnc(-c4ccc(F)cc4)c-3cn(Cc3cccc(C)c3)c2cc1OC,-7,-1,-17,41*,10,-5,-2
COc1ccc(/C=C2\SC(=O)N(CC(=O)Nc3ccc(F)cc3)C2=O)cc1O,10,-2,.,19*,-1,6,8
O=C(C[C@H]1C=C[C@@H](NC(=O)c2ccncc2)[C@H](CO)O1)NCc1ccncn1,2,.,.,.,.,.,.
SMILES,INS-1E GSIS act,Cneo AK release,miR122 inh,dFosB act-1,HIV Env fusion,Rtt109 Vps75,dFosB act-2
C[C@@H]1CN([C@H](C)CO)C(=O)c2cc(NC(=O)Nc3ccc(C(F)(F)F)cc3)ccc2O[C@@H](C)CCCCO[C@H]1CN(C)Cc1ccc2c(c1)OCO2,20,5,-21[16.7 µM],.,?,.,.
COc1ccc(NC(=O)N(C)C[C@H]2Oc3ccc(NS(=O)(=O)c4ccc(OC)cc4)cc3C(=O)N([C@@H](C)CO)C[C@@H]2C)cc1,19,-5,1[16.7 µM],.,7[16.7 µM],.,.
O=C(N/N=C/c1ccc([N+](=O)[O-])cc1)c1cccs1,20,0,-8,.,-49,.,.
O=C(CN1CCOCC1)NCC[C@H]1CC[C@@H](NC(=O)Cc2ccccn2)[C@@H](CO)O1,3,-1,.,.,-19[16.7 µM],.,.
CC1CCN(c2nc3ccccc3nc2C(C#N)C(=O)OC2CCCCC2)CC1 (configuration not stated),.,-4,-10,4,.,8,.
COc1ccc(C)cc1NC(=O)CCNC(=O)Cn1ccc2ccccc2c1=O,18,0,.,22*,-4,-2,3
COC(=O)c1cc(NC(=O)CC2Oc3ccccc3NC2=O)cc(C(=O)OC)c1 (configuration not stated),-5,-1,.,-17,-9,-2,.
COCC1CCN(C(=O)c2cc(COc3cccc4cnccc34)on2)CC1,-25,0,-4,-2,15,0,.
C[C@H](CO)N1C[C@H](C)[C@@H](CN(C)C(=O)Nc2ccc3c(c2)OCO3)Oc2ccc(NC(=O)Nc3ccc(C(F)(F)F)cc3)cc2CC1=O,-28,.,.,.,.,.,.
COc1cccc(-c2ccc(NC(=O)C3CCCN(CCCn4nc(C)cc4C)C3)cc2)c1 (configuration not stated),-22,6,-4,27*,4,14,6
NS(=O)(=O)c1ccc(CCNC(=O)COC(=O)/C=C/c2ccc(Cl)cc2)cc1,5,.,.,21*,2,-6,-2
c1ccc(CSc2nnc(-c3c[nH]c4ccccc34)o2)cc1,.,-5,-2,20*,.,7,6
Cn1cnc(S(=O)(=O)N[C@@H]2C=C[C@H](CC(=O)NCC3CCCCC3)O[C@@H]2CO)c1,2,1,.,.,-1[16.7 µM],.,.
O=C(C[C@H]1C=C[C@@H](NC(=O)Nc2ccc(C(F)(F)F)cc2)[C@@H](CO)O1)NCc1ccccn1,4,.,.,.,.,.,.
Cc1c(-c2nc(N)nc(Nc3ccc(F)cc3)n2)oc2ccccc12,.,5,0,71*,.,5,9
O=C(C[C@@H]1C=C[C@@H](NC(=O)NC2CCCCC2)[C@@H](CO)O1)NCc1ccccc1,.,-2,1[16.7 µM],.,3[16.7 µM],.,.
COC(=O)COc1ccc2oc(=O)cc(-c3cc4cccc(OC)c4o3)c2c1,6,-1,-2,52*,12,-16,1
NC(=O)c1nsc(C(=O)N(c2ccccc2F)C(C(=O)NCc2ccccc2)c2ccc(O)cc2)c1N (configuration not stated),-1,-1,9,32*,22,-14,4
COc1cccc(-c2ccc([C@H]3[C@@H](CO)N4C(=O)CN(C(=O)C5CCC5)C[C@@H]34)cc2)c1,-7,.,.,.,.,.,.
Cc1c(C(=O)NNC(=O)Nc2ccc([N+](=O)[O-])cc2)oc2ccccc12,0,2,-4,67*,-53,-2,1
